Activity calls are given as the source filed them. The calls are words filed in the database; no cut-off is given here.

The subject of series [1] is Pseudomonas aeruginosa. Nature of the series: Inhibition of biofilm formation in multidrug resistant Pseudomonas aeruginosa FB at 10 uM relative to control. Type of series: functional.
Series [2] relates to Pseudomonas aeruginosa. Nature of the series: Inhibition of biofilm formation in multidrug resistant Pseudomonas aeruginosa 1167 at 1.25 uM relative to control. The series is classed as functional.
Series [3] relates to Pseudomonas aeruginosa. Nature of the series: Inhibition of biofilm formation in multidrug resistant Pseudomonas aeruginosa 1167 at 2.5 uM relative to control. The series is classed as functional.
For series [4], the system named is Pseudomonas aeruginosa. Nature of the series: Inhibition of biofilm formation in multidrug resistant Pseudomonas aeruginosa 1167 at 20 uM relative to control. The series is classed as functional.
In series [5] the test system is Pseudomonas aeruginosa. Nature of the series: Inhibition of biofilm formation in multidrug resistant Pseudomonas aeruginosa 1129 at 5 uM relative to control. The series is classed as functional.
The subject of series [6] is Pseudomonas aeruginosa. The experiment in a line: Inhibition of biofilm formation in multidrug resistant Pseudomonas aeruginosa 1129 at 10 uM relative to control. The series is classed as functional.
Series [7] concerns Pseudomonas aeruginosa. Nature of the series: Antibacterial activity against Pseudomonas aeruginosa infected in African green monkey Vero cells assessed as increase in cell survival pretreated for 24 hrs followed by cell addition and measured 4 hrs post-infection by MTT assay. The note with it: dose microM 1.25-20, time 28.0 hrs. The series is classed as functional, organism-based. The method in brief: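 P. aeruginosa cultures were grown with 0, 1.25, 2.5, 5, 10 or 20 μM compound for 24 h at 37 °C with shaking. Washed cells (in DMEM) were infected at MOI 100 for 4 h. Bacteria were then killed with 500 μg/mL gentamycin for 2 h, and cells were given 500 μg/mL MTT for 16 h. Formazan was dissolved in DMSO and read at 570 nm.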

The test system of series [8] is Pseudomonas aeruginosa. The experiment in a line: Inhibition of twitching motility in Pseudomonas aeruginosa PAO1 assessed at 1.25 to 20 uM measured after 16 hrs. Type of series: functional. The note with it: dose microM 1.25-20, time 16.0 hrs. The method in brief:
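Plates of LB with 1% agar, 0.5% casamino acids and 0.5% glucose contained compound at 0–20 μM. After drying 1 h, 1 μL PAO1 (OD600 1) was inoculated at the plate bottom and incubated 16 h at 37 °C. Three independent experiments.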

The subject of series [9] is Pseudomonas aeruginosa. Nature of the series: Inhibition of swimming motility of Pseudomonas aeruginosa PAO1 measured after 16 hrs. The series is classed as functional, organism-based. The note with it: dose microM 1.25-20, time 16.0 hrs. The method in brief:
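Compound (0–20 μM) was included in LB plates with 0.3% agar, 0.5% casamino acids and 0.5% glucose. Plates were dried 1 h, then 1 μL PAO1 (OD600 1) was placed at the plate bottom. Incubation was 16 h at 37 °C; three independent experiments.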

Series [10] is described as follows: Inhibition of GFP (unknown origin) at 1.25 to 20 uM by measuring fluorescence intensity every 15 mins for 12 hrs by microtiter plate reader assay. The note with it: dose microM 1.25-20, time 12.0 hrs. The method in brief:
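PAO1-gfp, PAO1-lasB-gfp, PAO1-rhlA-gfp or PAO1-pqsA-gfp reporters were grown overnight in LB, then diluted in ABTGC medium to OD600 0.02, with compound at 1.25–20 μM. Controls were 0.1% DMSO and a blank. OD600 and GFP fluorescence (ex 485/em 535 nm) were read every 15 min for at least 12 h at 37 °C; triplicate.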

In series [11] the test system is Pseudomonas aeruginosa PAO1. The experiment in a line: Induction of iron chelation in Pseudomonas aeruginosa PAO1 assessed as increase in iron deficiency by measuring ferric ion concentration inductively coupled plasma mass spectrometry. The note with it: dose microM 1.25-20. In outline:
(§1)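 PAO1 (OD600 0.05) was diluted 1:100 into ABTGC medium and grown 24 h at 37 °C with shaking, with compound; DFP at 20 μM was the reference. Pellets were washed twice in HEPES and lysed with lysozyme in 50 mM HEPES plus sonication for 30 min. Lysates were digested with 1 M nitric acid, centrifuged, and analysed by ICP-MS. Mean ± SD, triplicate.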

Series [12] deals with Pseudomonas aeruginosa PAO1. Nature of the series: Induction of iron chelation in Pseudomonas aeruginosa PAO1 assessed as increase in iron deficiency by measuring change in total ferric ion concentration at 2.5 uM by inductively coupled plasma mass spectrometry (reference value: 1.91 +/- 0.8 uM). The method in brief: as §1
The nature of series [13]: Metal chelating activity assessed as negative logarithm of total free ferric ion concentration in a solution at 60 uM measured after 48 hrs in presence of CP645 probe and Fe-NTA by fluorescence spectrophotometry analysis.
A short description of series [14]: Metal chelating activity assessed as negative logarithm of total free ferric ion concentration in a solution under biological conditions. In outline: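 Fluorescence competition with CP645 (6 μM), quenched by Fe-NTA (2 μM) for 30 min before compound (60 μM) was added in Chelex-treated MOPS. Fluorescence was read after 48 h, with DFP as reference. pFe(III) was calculated from relative fluorescence as % = 11.743 pFe(III) − 169. Mean of three determinations.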

Series [15] is described as follows: Growth inhibition of Pseudomonas aeruginosa PAO1 at 1.25 to 20 uM measured after 10 hrs in ABTGC media. The note with it: dose 1.25-20 µM.
In series [16] the test system is Pseudomonas aeruginosa. Nature of the series: Antibiofilm activity against Pseudomonas aeruginosa PAO1 assessed as inhibition of biofilm formation after 24 hrs by SYTO 9/propidium iodide staining based confocal microscopic analysis. The series is classed as functional, organism-based. The note with it: dose microM 1.25-20, time 24.0 hrs. The method in brief:
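Biofilms were grown as in the crystal violet assay but on glass-bottom wells, with compound at 1.25–20 μM for 24 h at 37 °C against an untreated control. Wells were rinsed three times with PBS and stained for 15 min in the dark with 1 μM SYTO 9 and 10 μM propidium iodide. Confocal imaging used a 63× oil objective; triplicate.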

With `CCCCCCC(=O)NCc1c(O)c(=O)cc(C)n1C`, the figures for the inhibition at 10 µM in series [1] and in series [6] were 18.4% and 30.4%, respectively. The inhibition at 1.25 µM in series [2] came out at 34.5%. Also, the inhibition at 2.5 µM in [3] worked out at 34.6%. The same compound yielded an inhibition at 20 µM in [4] of 51.4%. In [5], this compound displayed an inhibition at 5 µM of 30.6%. Besides, the Activity entry in series [7] was “Dose-dependent effect”; in [11], “Dose-dependent effect”; in series [12] it was 1.56 µM; in series [16], “Dose-dependent effect”. The inhibition entry in [8] and in [10] was “inactive” each time. Further, the inhibition entry in series [9] was “Dose-dependent effect”. Further, the pFe3+ in series [13] is 22; in series [14] it was 20.6. The “growth inhibition (GI)” value in [15] was “Non-Toxic”.

Values taken from ChEMBL document CHEMBL4665779, “Novel 2-Substituted 3-Hydroxy-1,6-dimethylpyridin-4(1H)-ones as Dual-Acting Biofilm Inhibitors of Pseudomonas aeruginosa” (J Med Chem, 2020).
